Experimental data reported in ChEMBL document CHEMBL1221395, “Synthesis, anticancer activity and mitochondrial mediated apoptosis inducing ability of 2,5-diaryloxadiazole-pyrrolobenzodiazepine conjugates” (Bioorg Med Chem, 2010).
The source made the active and inactive calls. The calls are words filed in the database; no cut-off is given here.

Key:
A-375 [1] = test: Cell cycle arrest in human A375 cells assessed as accumulation at G1 phase after 24 hrs by FACS flow cytometry; design: concentration or dose not given beside the values
[2] = Toxicity against SCID mouse; format: organism-based; conditions: in vivo
A-375 [3] = test: Antitumor activity against human A375 cells assessed as upregulation of pRb protein level at 4 uM after 24 hrs by Western blotting; format: functional, cell-based
In short: (§1)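 A375 cells treated at 4 µM for 24 h. Lysates cleared at 12,000 rpm for 10 min, and protein quantified by Bradford. 30 µg per lane run on 12% SDS-PAGE and transferred to PVDF. Blocked 2 h in TBST with 5% blocking powder. Primary antibody overnight at 4 °C, HRP secondary (1:2000) 1 h at room temperature. β-actin used as loading control; untreated cells as control.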

A-375 [4] = test: Induction of apoptosis in human A375 cells assessed as increase in Caspase 3 activation at 4 uM after 24 hrs by fluorimetry; format: functional, cell-based
In short: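 A375 cells exposed to 4 µM compound. Cell lysate incubated with DEVD-AFC substrate, with or without DEVD-CHO inhibitor, at 37 °C for 1 h in a fluorescent caspase-3 kit. Fluorescence read at excitation 400 nm, emission 505 nm.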

SiHa = test: Cytotoxicity against human SiHa cells after 24 hrs by SRB assay
A-375 [5] = test: Cell cycle arrest in human A375 cells assessed as accumulation at S phase after 24 hrs by FACS flow cytometry; design: concentration or dose not given beside the values
KB = test: Cytotoxicity against human KB cells by SRB assay
MCF7 = test: Cytotoxicity against human MCF7 cells by sulforhodamine B assay
PC-3 [6] = test: Cytotoxicity against human PC3 cells after 24 hrs by WST-1 assay; format: functional; conditions: PC-3, 24 h
A-375 [7] = test: Antitumor activity against human A375 cells assessed as upregulation of p21 protein level at 4 uM after 24 hrs by Western blotting; format: functional, cell-based
In short: as §1

Mus musculus [8] = test: Toxicity against SCID mouse assessed as mortality at 20 mg/kg, ip q4d on day 1, 5 and 9; format: organism-based; design: dose 20 mg/kg, route intraperitoneal; conditions: in vivo
In short: (§2)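 Male NOD-SCID mice carrying human prostate PC-3 xenografts were dosed at 20 mg/kg ip on days 1, 5 and 9 (q4d). Mortality and body weight were followed over days 1–31, alongside a control group and an adriamycin 5 mg/kg arm. Tumour weight was recorded over the same period.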

PC-3 [9] = test: Antitumor activity against human PC3 cells xenografted in NOD-SCID mouse at 20 mg/kg, ip q4d on day 1, 5 and 9; format: functional, organism-based; design: dose 20 mg/kg
In short: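 Human prostate cancer PC-3 xenografts in male NOD-SCID mice. Dosed 20 mg/kg intraperitoneally on days 1, 5 and 9 (q4d). Tumour weight and body weight/survival followed over about 31 days. Adriamycin 5 mg/kg and untreated groups served as comparators.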

[10] = Cytotoxicity against human Gurav cells after 24 hrs by WST-1 assay; format: functional
Mus musculus [11] = test: Toxicity against SCID mouse assessed as weight loss at 20 mg/kg, ip q4d on day 1, 5 and 9; format: organism-based; design: dose 20 mg/kg, route intraperitoneal; conditions: in vivo
In short: as §2

Calf thymus DNA = test: Binding affinity to calf thymus DNA assessed as change in melting temperature after 18 hrs; format: nucleic-acid assay; conditions: Bos taurus
In short: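 Thermal melting with duplex CT-DNA (100 µM in phosphate) and ligand (20 µM), added from methanol stock, [PBD]/[DNA] 1:5, in 10 mM sodium phosphate + 1 mM EDTA, pH 7.00; incubated at 37 °C for 18 h. A260 monitored while heating at 1 °C/min over 40–90 °C. Tm taken from d(A260)/dT maxima, corrected for methanol; ΔTm = Tm(DNA+ligand) − Tm(DNA alone); at least three determinations.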

[12] = Cytotoxicity against human DWD cells by SRB assay
A549 = test: Cytotoxicity against human A549 cells after 24 hrs by WST-1 assay; format: functional; conditions: A549, 24 h
A-375 [13] = test: Cell cycle arrest in human A375 cells assessed as accumulation at G2/M phase after 24 hrs by FACS flow cytometry; design: concentration or dose not given beside the values
A-375 [14] = test: Induction of apoptosis in human A375 cells assessed as increase in PARP protein level at 4 uM after 24 hrs by Western blotting; format: functional, cell-based
In short: as §1

[15] = Lipophilicity, log P of the compound; format: physicochemical; conditions: octanol/water
A-375 [16] = test: Induction of apoptosis in human A375 cells assessed as increase in Bax protein level at 4 uM after 24 hrs by Western blotting; format: functional, cell-based
In short: as §1

A-375 [17] = test: Induction of apoptosis in human A375 cells assessed as increase in cytochrome C protein level at 4 uM after 24 hrs by Western blotting; format: functional, cell-based
In short: as §1

A-375 [18] = test: Antitumor activity against human A375 cells assessed as upregulation of p53 protein level at 4 uM after 24 hrs by Western blotting; format: functional, cell-based
In short: as §1

A2780 = test: Cytotoxicity against human A2780 cells by SRB assay
HOP-62 = test: Cytotoxicity against human HOP62 cells after 24 hrs by WST-1 assay; format: functional; conditions: HOP-62, 24 h
A-375 [19] = test: Cell cycle arrest in human A375 cells assessed as accumulation at Sub-G1 phase after 24 hrs by FACS flow cytometry; design: concentration or dose not given beside the values
ZR-75-1 = test: Cytotoxicity against human ZR-75-1 cells by SRB assay
COLO 205 = test: Cytotoxicity against human COLO205 cells after 24 hrs by SRB assay; conditions: COLO 205, 24 h

Question: For `COc1ccc(-c2nnc(-c3ccc(OC)c(OCCCCCOc4cc5c(cc4OC)C(=O)N4CCC[C@H]4C=N5)c3)o2)cc1OC`, which Activity (A-375 [1]) is on record?
Answer: 59.66%

Question: What about the MTD [2] of the same molecule?
Answer: < 50 mg/kg

Question: And the Activity (A-375 [3])?
Answer: Active

Question: And the Activity (A-375 [4])?
Answer: Active

Question: And the GI50 (SiHa)?
Answer: < 100 nM

Question: And the Activity (A-375 [5])?
Answer: 2.68%

Question: What about the GI50 (KB) of the same molecule?
Answer: < 100 nM

Question: What about the GI50 (MCF7) of the same molecule?
Answer: < 100 nM

Question: What about the GI50 (PC-3 [6]) of the same molecule?
Answer: < 100 nM

Question: What about the Activity (A-375 [7]) of the same molecule?
Answer: Active

Question: And the Activity (Mus musculus [8])?
Answer: Non-toxic

Question: And the Activity (PC-3 [9])?
Answer: Active

Question: What about the GI50 [10] of the same molecule?
Answer: < 100 nM

Question: And the Activity (Mus musculus [11])?
Answer: Non-toxic

Question: And the ΔTm (Calf thymus DNA)?
Answer: 5.8 °C

Question: And the GI50 [12]?
Answer: < 100 nM

Question: What about the GI50 (A549) of the same molecule?
Answer: < 100 nM

Question: And the Activity (A-375 [13])?
Answer: 0.99%

Question: And the Activity (A-375 [14])?
Answer: Active

Question: And the logP [15]?
Answer: 4.68

Question: What about the Activity (A-375 [16]) of the same molecule?
Answer: Active

Question: And the Activity (A-375 [17])?
Answer: Active

Question: And the Activity (A-375 [18])?
Answer: Active

Question: What about the GI50 (A2780) of the same molecule?
Answer: < 100 nM

Question: What about the GI50 (HOP-62) of the same molecule?
Answer: < 100 nM

Question: And the Activity (A-375 [19])?
Answer: 36.66%

Question: What about the GI50 (ZR-75-1) of the same molecule?
Answer: < 100 nM

Question: And the GI50 (COLO 205)?
Answer: < 100 nM
